Compounds with a hit are over-represented: about 1.7% of the library has one in this group of screens.
Neddyl block – cullin neddylation inhibition; P61081+Q13564; TR-FRET cullin neddylation, biochemical; inhibition, % at 25 µM; hit rate 0.58% among 360,000; AID 651699; in the data active means inhibition above about 36%
Target sequence (P61081 whole entry, looked up): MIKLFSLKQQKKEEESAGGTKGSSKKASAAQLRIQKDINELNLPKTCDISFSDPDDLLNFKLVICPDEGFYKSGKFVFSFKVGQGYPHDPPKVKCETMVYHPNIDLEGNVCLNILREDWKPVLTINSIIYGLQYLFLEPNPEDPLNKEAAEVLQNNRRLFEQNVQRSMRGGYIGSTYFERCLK
Target sequence (Q13564 whole entry, looked up): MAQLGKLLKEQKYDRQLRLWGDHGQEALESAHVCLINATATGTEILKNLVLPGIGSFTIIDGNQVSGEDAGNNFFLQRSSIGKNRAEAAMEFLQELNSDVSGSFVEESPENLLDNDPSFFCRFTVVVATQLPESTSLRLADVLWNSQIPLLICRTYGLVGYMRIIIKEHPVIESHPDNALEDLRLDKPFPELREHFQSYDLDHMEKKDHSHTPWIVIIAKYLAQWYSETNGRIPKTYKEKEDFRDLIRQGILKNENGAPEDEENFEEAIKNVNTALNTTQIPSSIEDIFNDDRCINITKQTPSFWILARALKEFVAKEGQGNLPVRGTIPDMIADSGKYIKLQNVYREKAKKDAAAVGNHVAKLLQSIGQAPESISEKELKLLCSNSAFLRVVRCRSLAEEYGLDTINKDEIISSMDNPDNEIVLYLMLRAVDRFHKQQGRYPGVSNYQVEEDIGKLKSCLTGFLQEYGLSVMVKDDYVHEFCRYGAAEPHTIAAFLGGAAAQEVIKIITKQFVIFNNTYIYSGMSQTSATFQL
Arrestin-AP2 inh – human beta-arrestin and AP2 interaction inhibition; FITC-arrestin peptide / GST-AP2 beads, flow cytometry; AP2 beta2 appendage carries R879A mutation; AID 504490; inhibition, % at 10 µM; hit rate 0.31% among 340,000;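 active means inhibition above a set limit, near 3 SD of compounds lacking own fluorescence, cut at about 54% in these data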;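 further: plate controls were DMSO wells for no effect and 5 µM unlabelled arrestin peptide for full effect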
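Material – AP2 appendage R879A on GSH beads · Buffer or medium – PBS with 0.05% Tween 20 and 0.1% BSA · Probe or stimulus – fluorescein-tagged arrestin peptide at 50 nM final · Incubation – compound with beads 12 min RT, then probe 1 h RT · Detection – high-throughput flow cytometry of beads, ex 488, em 535 nm · Evaluation – percent response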
Efflux pump inh – inhibitors of Candida antifungal efflux pumps expressed in yeast; inhibition, % at 10 µM; S. cerevisiae Candida pump triplex, Nile Red efflux; hit rate 0.44% among 330,000;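 active means plate passing quality check with inhibition over a set limit, or well fluorescence over plate mean plus 4 SD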;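 further: Nile Red retained in pooled yeast measured as flow cytometry median fluorescence; 0% = buffer negative control and 100% = Enniatin B positive control; higher means more Nile Red kept so more efflux inhibition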
Pemphigus Ab inh – inhibitors of pemphigus antibody binding to human desmoglein-3. binding (percent of control), % at 10 µM. hit rate 0.48% among 310,000. DSG3-coupled beads, scFv-anti-DSG3-GFP binding, flow cytometry; hits give low values. P32926;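 active means binding more than 3 SD below its plate's average and above zero; inconclusive means below that plate limit but binding exactly zero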;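 further: hits lower antibody fragment binding to DSG3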
Cmpd fluor yeast – compound fluorescence in yeast efflux pump counter-screen; shares compounds with Efflux pump inh; S. cerevisiae AD/pABC3, flow cytometry; fluorescence ratio to DMSO, % at 10 µM; hit rate 4% among 1,700; AID 588517;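 active means fluorescence ratio to DMSO above its plate's cutoff, the plate mean ratio plus 5 SD, cut at about 210% in these data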;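 further: unstained yeast with no Nile Red so the signal is compound autofluorescence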
Mdr1 pump inh – blocks the Candida albicans Mdr1 efflux pump in yeast; AID 588518; hit rate 1% among 1,700; shares compounds with Efflux pump inh; S. cerevisiae AD/CaMDR1, Nile Red efflux, flow cytometry; inhibition, % at 10 µM; in the data active means inhibition above about 26%;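 further: 0% = DMSO vehicle and 100% = reference inhibitor; higher means more Nile Red retained so more efflux inhibition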
CaCdr2 efflux inh – blocks the Candida albicans Cdr2 efflux pump in yeast; AID 588520; shares compounds with Efflux pump inh; S. cerevisiae AD/CaCDR2, Nile Red retention, flow cytometry; Nile Red retention ratio vs DMSO, % at 10 µM; hit rate 4% among 1,700; in the data active means Nile Red retention ratio vs DMSO above about 190%;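 further: higher ratio means more blocking of Cdr2 efflux of the dye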
Cdr1 pump inh – blocks the Candida albicans Cdr1 efflux pump in yeast; S. cerevisiae AD/CaCDR1, Nile Red efflux, flow cytometry; AID 588522; hit rate 1% among 1,700; shares compounds with Efflux pump inh; inhibition, % at 10 µM;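 active means inhibition above the screen-wide mean plus twice its standard deviation, cut at about 32% in these data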
The depositor's hits bear a star; ? = inconclusive; . = no result shown.

SMILES	Neddyl block	Arrestin-AP2 inh	Efflux pump inh	Pemphigus Ab inh	Cmpd fluor yeast	Mdr1 pump inh	CaCdr2 efflux inh	Cdr1 pump inh
Cc1ccccc1NC(=O)CSc1ccc(-c2ccco2)nn1	4	-3	0	114	.	.	.	.
O=C(CSc1nc2[nH]ncc2c(=O)n1-c1ccccc1)c1ccc2c(c1)OCCO2	-8	0	0	104	.	.	.	.
NS(=O)(=O)c1ccc(N/N=C/c2ccc(O)cc2O)c([N+](=O)[O-])c1	-51	44	0	81	.	.	.	.
Cc1ccc2nc(/C(C#N)=C\c3ccc(N4CCOCC4)o3)[nH]c2c1	35	-14	0.5*	490	128	0	131	0
COc1ccc(S(=O)(=O)N2CCOC2CNC(=O)C(=O)NCc2ccc3c(c2)OCO3)cc1OC (centres undefined)	4	17	0	105	108	0	100	0
CCCCC1C2=C(CCCC2=O)OC2=C1C(=O)CCC2	-1	2	7.6*	103	94	0	91	0
CC1CC(=O)N(CC(=O)Nc2ccc3c(c2)OCO3)c2ccccc2S1 (centres undefined)	1	27	0	98	80	0	89	0
COc1ccc(S(=O)(=O)Nc2nc3ccccc3nc2Nc2ccc3c(c2)OCO3)cc1	.	.	0	.	.	.	.	.
Cc1ccc(C(C(=O)NC2CCCC2)N(C(=O)CCC(=O)Nc2cc(C)on2)c2ccccc2)cc1 (centres undefined)	4	8	0	90	110	0	123	0
O=C1c2cc(Cl)ccc2OC2(CCNCC2)C12CC(c1ccccc1)=NO2 (centres undefined)	-3	10	0	106	91	0	95	0
C/C(=N\Nc1ncnc2sc(C)c(C)c12)c1ccccn1	-20	-3	30*	128	80	0	135	5
CCOC(=O)[C@H]1[C@H]2COc3ccc(C)cc3[C@@H]2N2C(=O)CN(CC3CCCO3)C(=O)[C@@]12C (some centres undefined)	-1	2	0	103	.	.	.	.
Cc1cccc(OCc2nnc(SCC(=O)Nc3ncc(C)s3)o2)c1	15	18	0	112	.	.	.	.
COC(=O)c1ccc(CN2CCC(Oc3cccc(C(=O)N4CCCC4)c3)CC2)cc1	-3	-2	5.3*	114	116	0	117	0
COc1cc([N+](=O)[O-])cc2sc(NC(C)=O)nc12	-37	13	0	101	.	.	.	.
Cc1cc(Cl)ccc1NC(=O)CSc1nnc(Cc2cccs2)n1Cc1ccco1	-24	-4	0	.	93	0	107	0
CCn1cc(C(=O)O)c(=O)c2cnc(N3CCN(C(=S)NC(=O)c4ccccc4)CC3)nc21	12	0	0.8*	102	93	0	98	0
Cc1cc(Cl)cc(C)c1OCC(=O)N1CCN(c2ncccn2)CC1	15	8	0	86	.	.	.	.
C/C(=N\Nc1ccc(S(N)(=O)=O)cc1[N+](=O)[O-])c1ccco1	-66	0	0	101	.	.	.	.
O=C(CCN1CCCCCC1)Nc1ccc2c(c1)OCCO2	2	10	0.6*	101	101	0	104	0
O=C(NCc1ccccc1)C(=O)NCC1OCCN1C(=O)c1ccc(Cl)cc1 (centres undefined)	3	12	0	112	.	.	.	.
O=C1c2ccccc2C(=O)c2c(NCc3cccnc3)cccc21	-47	6	0	104	.	.	.	.
C=CCNC(=O)NC(=O)COC(=O)/C(C#N)=C/c1cc(C)n(CCC(C)C)c1C	.	-10	0	96	.	.	.	.
CCc1nc(N2CCN(S(C)(=O)=O)CC2)c2c3c(sc2n1)CCCC3	-7	3	0	100	.	.	.	.
O=C1CC(c2ccsc2)Sc2ccccc2N1 (centres undefined)	-2	-14	0	.	89	0	100	0
SMILES	Neddyl block	Arrestin-AP2 inh	Efflux pump inh	Pemphigus Ab inh	Cmpd fluor yeast	Mdr1 pump inh	CaCdr2 efflux inh	Cdr1 pump inh
COc1ccc(N(CC(=O)Nc2ccc(C)c(C)c2)S(=O)(=O)c2c(C)noc2C)cc1	-2	-7	0	.	.	.	.	.
Cc1ccc(C(=O)N2CCN(c3ccc(NC(=S)NC(=O)c4cccs4)cc3)CC2)cc1	-4	-4	0	121	.	.	.	.
Cc1ccc(CN2C(=O)C(Cc3ccccc3)Nc3ncnc(N4CCN(c5ccccc5)CC4)c32)cc1 (centres undefined)	-3	-3	1.1*	98	96	0	110	0
COc1ccc(CC(=O)Nc2sc3c(c2C(N)=O)CCCC3)cc1	15	-20	0	?	.	.	.	.
CC(/C=C/C=C/c1ccccc1)=N\NC(=O)c1cccnc1	-11	41	0	101	.	.	.	.
Cc1[nH]c2ccc(C(=O)NCCN3CCOCC3)cc2c1C	17	1	1.4*	110	112	0	125	0
Cc1cc(C(=O)NC2CC(C)(C)Cc3c2cnn3-c2ccc(F)cc2)no1 (centres undefined)	-3	33	0	116	103	0	101	0
O=C(CSc1ccc2nnc(-c3ccccn3)n2n1)N1CCOCC1	.	-1	0	99	.	.	.	.
Cc1cc(C(=O)NC2CC(C)(C)Cc3c2cnn3-c2cccc(F)c2)n(C)n1 (centres undefined)	8	-7	0	105	106	0	123	0
Cc1cc(NC(=O)C2CCCCC2)n(-c2nc3ccccc3[nH]2)n1	4	-4	0	103	.	.	.	.
Cc1ncoc1C(=O)N1CCCC(C(=O)c2ccc(C(F)(F)F)cc2)C1 (centres undefined)	4	10	0	104	.	.	.	.
COc1ccc(C2c3ccc4ccccc4c3Oc3ncn(CCN4CCOCC4)c(=N)c32)cc1 (centres undefined)	7	1	1.0*	106	108	0	112	0
CCOC(=O)C(NC(=O)c1cccc(Cl)c1)(OCc1ccccc1)C(F)(F)F (centres undefined)	0	-6	1	115	.	.	.	.
O=C(Nc1ccc(Nc2ccccc2)cc1)C(Cl)Cl	1	-22	20*	99	118	0	112	0
NC(=O)C1c2ccccc2Oc2ccccc21	2	2	4.9*	93	99	0	100	0

High-throughput results from PubChem BioAssay.
